Source: ChEMBL document CHEMBL1124641, “Synthesis and antiinflammatory and analgesic activity of 5-aroyl-6-(methylthio)-1,2-dihydro-3H-pyrrolo[1,2-a]pyrrole-1-ca rboxyl ic acids and 1-methyl-4-(methylthio)-5-aroylpyrrole-2-acetic acids” (J Med Chem, 1989)

Tests used:
[1] = tested on: Mus musculus; experiment: Analgesic activity was assessed from the ability to inhibit phenylquinone-induced writhing in mouse […]; format: functional
How it was run: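 Mouse phenylquinone-induced writhing screen. Potency is expressed relative to aspirin (aspirin = 1), with 95% confidence limits where given.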

[2] = tested on: Rattus norvegicus; experiment: Antiinflammatory activity assessed by inhibition of carrageenan-induced edema in rats […]; format: functional
[3] = Therapeutic ratio of MED GI erosion to that of ED30 of rat paw; format: ADME
How it was run: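 Ratio derived as the gastrointestinal erosion minimum effective dose divided by the ED30 from the carrageenan rat paw assay. The erosion dose (mg/kg per day) comes from a 7-day chronic dosing assay in rats.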

[4] = organism: Rattus norvegicus; experiment: Chronic gastrointestinal erosive activity in rats; format: functional; settings: read-out: MED
How it was run: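 Chronic 7-day gastrointestinal erosion assay in rats with daily dosing. The read-out is the minimum effective dose for erosion (mg/kg per day), with 15 rats where stated.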

Compound	ED50 [1]	ED30 [2]	selectivity ratio [3]	minimal effective dose [4]
CSc1cc2n(c1C(=O)c1ccc(Br)cc1)CCC2C(=O)O (stereo unspecified)	< 9 mg/kg	26 mg/kg		
CSc1cc2n(c1C(=O)c1ccc(F)cc1)CCC2C(=O)O (stereo unspecified)	60 mg/kg	< 10 mg/kg		
CCOc1ccc(C(=O)c2c(SC)cc(CC(=O)O)n2C)cc1	6 mg/kg	3.6 mg/kg		
CSc1cc2n(c1C(=O)c1ccc(OC(C)C)cc1)CCC2C(=O)O (stereo unspecified)	1 mg/kg	< 1 mg/kg		
COc1ccc(C(=O)c2c(SC)cc3n2CCC3C(=O)O)cc1 (stereo unspecified)	50 mg/kg	< 10 mg/kg		
CS(=O)(=O)c1cc2n(c1C(=O)c1ccc(Br)cc1)CCC2C(=O)O (stereo unspecified)		< 1 mg/kg		
CSc1cc(CC(=O)O)n(C)c1C(=O)c1ccc(F)cc1	37 mg/kg	0.5 mg/kg		
CCc1ccc(C(=O)c2c(SC)cc3n2CCC3C(=O)O)cc1 (stereo unspecified)	70 mg/kg	16 mg/kg		
CSc1cc2n(c1C(=O)c1ccc(C3CC3)cc1)CCC2C(=O)O (stereo unspecified)	25 mg/kg	13 mg/kg		
CSc1ccc(C(=O)c2c(SC)cc3n2CCC3C(=O)O)cc1 (stereo unspecified)	50 mg/kg	10 mg/kg		
CSc1cc(CC(=O)O)n(C)c1C(=O)c1ccc(Cl)cc1	56 mg/kg	1.5 mg/kg		
CSc1cc2n(c1C(=O)c1ccc(C(F)(F)F)cc1)CCC2C(=O)O (stereo unspecified)	50 mg/kg	15 mg/kg		
CSc1cc(CC(=O)O)n(C)c1C(=O)c1ccc(C2CC2)cc1	30 mg/kg	10 mg/kg		
CCCc1ccc(C(=O)c2c(SC)cc3n2CCC3C(=O)O)cc1 (stereo unspecified)	7 mg/kg	2.5 mg/kg		
CSc1cc2n(c1C(=O)c1ccc(C3CCCCC3)cc1)CCC2C(=O)O (stereo unspecified)	< 3 mg/kg	< 1 mg/kg		
CCOc1ccc(C(=O)c2c(SC)cc3n2CCC3C(=O)O)cc1 (stereo unspecified)	< 13 mg/kg	4 mg/kg		
CSc1cc2n(c1C(=O)c1ccc(C)cc1)CCC2C(=O)O (stereo unspecified)			4	19 mg/kg
CCCc1ccc(C(=O)c2c(SC)cc(CC(=O)O)n2C)cc1	5 mg/kg	0.2 mg/kg		
CSc1cc(CC(=O)O)n(C)c1C(=O)c1ccc(C)cc1			> 4.5	> 45 mg/kg
C=Cc1ccc(C(=O)c2c(SC)cc3n2CCC3C(=O)O)cc1 (stereo unspecified)	38 mg/kg	16 mg/kg		
CSc1cc(CC(=O)O)n(C)c1C(=O)c1ccccc1	> 11 mg/kg	1 mg/kg		
CSc1cc2n(c1C(=O)c1ccc(Cl)cc1)CCC2C(=O)O (stereo unspecified)			3.5	1.5 mg/kg
CC(=O)Oc1ccccc1C(=O)O [ASPIRIN]	70 mg/kg			
O=C(c1ccccc1)c1ccc2n1CCC2C(=O)O (stereo unspecified) [KETOROLAC]			18	5 mg/kg
COc1ccc2cc([C@H](C)C(=O)O)ccc2c1 [NAPROXEN]			22	30 mg/kg/day
CCCCC1C(=O)N(c2ccccc2)N(c2ccccc2)C1=O [PHENYLBUTAZONE]		15 mg/kg		
Cc1cc(CC(=O)O)n(C)c1C(=O)c1ccc(Cl)cc1 [ZOMEPIRAC]			17	10 mg/kg
